Assay results of several laboratories.
Compare with care: the assays were run in different laboratories.
CHRM1: Muscarinic acetylcholine receptor M1 (CHRM1, Homo sapiens, UniProt P11229)
CDK3: Cyclin-dependent kinase 3 (CDK3, Homo sapiens, UniProt Q00526)
CSNK1A1L: Casein kinase I isoform alpha-like (CSNK1A1L, Homo sapiens, UniProt Q8N752)

SMILES	target	assay	system	conditions	measurement	result
Cc1cc(F)cc2c(CCC(=O)N[C@@H]3C(=O)NC[C@H]3O)c(-c3ccc(F)cc3)[nH]c12	CHRM1	cell-free assay		10 µM	inhibition	14%
CCN1/C(=C/C(C)=O)Sc2ccc(F)cc21	Prostaglandin E2 receptor EP2 subtype (PTGER2, Homo sapiens, UniProt P43116)	ligand displacement, radioligand		10 µM	inhibition	4.3%
Cc1cc(O)c(-c2ccc([C@@H](C)CN(C)C)cc2)c2c1[nH]c(=O)c1sccc12	Serine/threonine-protein kinase Sgk1 (SGK1, Homo sapiens, UniProt O00141)	enzyme activity, inhibitor		0.1 µM	inhibition	-3.37%
Cc1cc(S(=O)(=O)N[C@H]2CC[C@H](CN3CCN(c4ccc(C5CCC(=O)NC5=O)cc4F)CC3)CC2)ccc1Nc1ncc(C(F)(F)F)c(N2CCC[C@](C)(O)C2)n1 (some centres unmarked)	CDK3	binding, competition with immobilised ligand		1 µM	remaining binding	63%
NC/C(=C\F)COc1cccc(Cn2c(=S)[nH]c(=O)c3[nH]cnc32)c1	CHRM1	ligand displacement, radioligand		10 µM	inhibition	< 50%
COc1ccc2oc(-c3ccc4nc(N)oc4c3)c/c(=N\c3ccccc3NC(=O)CCN)c2c1	Tyrosine-protein kinase ABL1 (Abl1, Mus musculus, UniProt P00520)	binding		1 µM	remaining binding	91%
C#Cc1cc(-c2cc(Nc3nc(N[C@@H](C)c4ccc(F)cn4)ncc3Cl)n[nH]2)ccc1C=O	Tyrosine-protein kinase JAK1 (JAK1, Homo sapiens, UniProt P23458)	enzyme activity, inhibitor		0.2 µM	inhibition	89.1%
CNS(=O)(=O)c1ccc(Nc2ncc(C(F)(F)F)c(N3CCC[C@](C)(O)C3)n2)c(C)c1	CDK3	binding, competition with immobilised ligand		1 µM	remaining binding	49%
CCCCC(=O)Nc1ccc(-c2ccc3ncn(CCC)c(=O)c3c2)cn1	CSNK1A1L	binding, competition with immobilised ligand		0.5 µM	remaining binding	99%
C1=C/COCc2cc(ccc2OCCN2CCCC2)Nc2nccc(n2)-c2cccc(c2)COC/1	CSNK1A1L	binding		0.1 µM	remaining binding	99%
CNC(=O)COc1cc2cc(Nc3nc(N4CCC(C(=O)N(C)C)CC4)ncc3Cl)cc(OC)c2n(C)c1=O	B-cell lymphoma 6 protein (BCL6, Homo sapiens, UniProt P41182)	target engagement in cells, BRET	HEK-293T	1 µM	inhibition	> 90%
